From ChEMBL document CHEMBL3585304, “Synthesis and evaluation of tamoxifen derivatives with a long alkyl side chain as selective estrogen receptor down-regulators” (Bioorg Med Chem, 2015) come the findings set out here.

Calls of active or inactive are those of the source. The rule behind the calls is not given here.

Assay [1] has as its system MCF7. Nature of the assay: Reduction in endogenous ERalpha expression in human MCF7 cells at 10 uM after 6 hrs by Western blot analysis. In kind it is functional, cell-based. The essentials: (§1)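 MCF-7 cells exposed to compounds (10 µM shown for the chain-length series) for 6 h. Cells lysed in 1% SDS, 0.1 M Tris–HCl pH 7.0, 10% glycerol and boiled 10 min. Protein measured by BCA, and equal amounts run on SDS–PAGE, transferred to PVDF and immunoblotted for endogenous ERα.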

Assay [2] deals with T1, Estrogen receptor (Homo sapiens, UniProt P03372).
T1 sequence (P03372 whole entry): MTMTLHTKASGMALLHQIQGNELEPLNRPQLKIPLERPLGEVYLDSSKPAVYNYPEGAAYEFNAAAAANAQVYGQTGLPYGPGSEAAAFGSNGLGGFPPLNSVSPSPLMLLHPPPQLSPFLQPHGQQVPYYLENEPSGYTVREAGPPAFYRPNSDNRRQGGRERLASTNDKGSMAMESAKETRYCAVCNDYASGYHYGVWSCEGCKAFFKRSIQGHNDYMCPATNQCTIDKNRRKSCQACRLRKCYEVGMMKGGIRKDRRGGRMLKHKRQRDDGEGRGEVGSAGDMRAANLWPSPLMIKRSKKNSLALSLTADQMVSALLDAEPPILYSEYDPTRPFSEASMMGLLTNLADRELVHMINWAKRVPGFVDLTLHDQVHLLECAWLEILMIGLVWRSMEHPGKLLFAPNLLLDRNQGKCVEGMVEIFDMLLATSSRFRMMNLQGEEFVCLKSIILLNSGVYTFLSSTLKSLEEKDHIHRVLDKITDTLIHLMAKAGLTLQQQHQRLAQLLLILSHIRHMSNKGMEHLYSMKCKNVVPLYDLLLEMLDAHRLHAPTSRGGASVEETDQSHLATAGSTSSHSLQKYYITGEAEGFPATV
Description: Inhibition of ERalpha (unknown origin) by fluorescence polarization-based competition binding assay.

Assay [3] has as its system MCF7. Description: Reduction in endogenous ERalpha expression in human MCF7 cells after 6 hrs by Western blot analysis. In kind it is functional, cell-based. The essentials: as §1
The subject of assay [4] is MCF7. Nature of the assay: Reduction in endogenous ERalpha expression in human MCF7 cells at 0.1 to 1 uM after 6 hrs by Western blot analysis in presence of 10 uM MG132 proteasome inhibitor. In kind it is functional, cell-based. The essentials:
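MCF-7 cells incubated 6 h with graded compound concentrations, with or without proteasome inhibitor MG132 (10 µM). Lysis in 1% SDS, 0.1 M Tris–HCl pH 7.0, 10% glycerol, then boiling 10 min. BCA protein assay, equal loading on SDS–PAGE, PVDF transfer, and Western blot detection of ERα.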
On the technique in general: Immunoblotting shows a protein as a band on a membrane.

For the compound `CCCCCCCCCCNCCOc1ccc(/C(=C(/CC)c2ccccc2)c2ccc(O)cc2)cc1`, the inhibition result in assay [1] is “Active”. In assay [2], this compound came in with an IC50 of 3.6 nM.

On to `CCCCCCCCCCCCCCCCCCNCCOc1ccc(/C(=C(/CC)c2ccccc2)c2ccc(O)cc2)cc1`, for which, in assay [2], the IC50 was over 100000 nM.

Turning to `CC/C(=C(\c1ccc(O)cc1)c1ccc(OCCNCCCCCCCCCCF)cc1)c1ccccc1`, the inhibition entry in assay [3] is “Dose-dependent effect”. In addition, the inhibition result in assay [4] was “inactive”. The inhibition entry in assay [1] is “Active”. For the same compound, in assay [2], the IC50 amounted to 3.4 nM. As for `CCC(=C(c1ccc(O)cc1)c1ccc(OCCN(C)C)cc1)c1ccccc1`, in assay [1], the inhibition entry was “inactive”.

For the compound `CCCCCCCCNCCOc1ccc(/C(=C(/CC)c2ccccc2)c2ccc(O)cc2)cc1`, the inhibition result in assay [1] is “inactive”. The same compound showed an IC50 in assay [2] of 53 nM. The corresponding values for `CC/C(=C(\c1ccc(O)cc1)c1ccc(OCCNCCCCCCCCCCO)cc1)c1ccccc1` are “inactive” and 210 nM. In the case of `CCCCCCCCCCCCNCCOc1ccc(/C(=C(/CC)c2ccccc2)c2ccc(O)cc2)cc1`, the IC50 in assay [2] came to 14 nM. For the compound `CCCCCCNCCOc1ccc(/C(=C(/CC)c2ccccc2)c2ccc(O)cc2)cc1`, the inhibition entry in assay [1] is “inactive”. The compound further registered an IC50 in assay [2] of 151 nM. Turning to `CC/C(=C(\c1ccc(O)cc1)c1ccc(OCCNC)cc1)c1ccccc1`, the inhibition result in assay [1] was “inactive”. Consider `CCCCCCCCCCCCCCCCNCCOc1ccc(/C(=C(/CC)c2ccccc2)c2ccc(O)cc2)cc1`, for which the inhibition entry in assay [1] was “inactive”. The same compound gave an IC50 in assay [2] of 4.8 nM. The corresponding values for `CCCCCCCCCCCCCCNCCOc1ccc(/C(=C(/CC)c2ccccc2)c2ccc(O)cc2)cc1` are “inactive” and 11 nM.

What is called IC50 is the concentration needed to halve the response being measured. A low value points to greater potency in that assay.
